From ChEMBL document CHEMBL2203269, “Target-Activated Prodrugs (TAPs) for the Autoregulated Inhibition of MMP12” (ACS Med Chem Lett, 2012)

Substrate: CC(C)C[C@H](NC(=O)CN(C(=O)[C@H](CC(C)C)NC(=O)[C@@H]1CCCN1C(=O)OCc1ccccc1)S(=O)(=O)c1ccc(-c2ccccc2)cc1)C(=O)N[C@@H](CCC(=O)O)C(=O)N[C@@H](CCC(=O)O)C(=O)N[C@@H](C)C(N)=O
Assay: Ratio of Kcat to Km for human MMP-12
In short: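 Recombinant human MMP12 was incubated with the peptidic prodrug substrate. Cleavage at the N terminus of the P1 leucine was monitored by HPLC, and kcat/Km was determined from the HPLC data.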

B1: Macrophage metalloelastase (Homo sapiens), P39900 (protein)
chain: MKFLLILLLQATASGALPLNSSTSLEKNNVLFGERYLEKFYGLEINKLPVTKMKYSGNLMKEKIQEMQHFLGLKVTGQLDTSTLEMMHAPRCGVPDVHHFREMPGGPVWRKHYITYRINNYTPDMNREDVDYAIRKAFQVWSNVTPLKFSKINTGMADILVVFARGAHGDFHAFDGKGGILAHAFGPGSGIGGDAHFDEDEFWTTHSGGTNLFLTAVHEIGHSLGLGHSSDPKAVMFPTYKYVDINTFRLSADDIRGIQSLYGDPKENQRLPNPDNSEPALCDPNLSFDAVTTVGNKIFFFKDRFFWLKVSERPKTSVNLISSLWPTLPSGIEAAYEIEARNQVFLFKDDKYWLISNLRPEPNYPKSIHSFGFPNFVKKIDAAVFNPRFYRTYFFVDNQYWRYDERRQMMDPGYPKLITKNFQGIGPKIDAVFYSKNKYYYFFQGSNQFEYDFLLQRITKTLKSNSWFGC
B1 gave a kcat/Km of 3.7 ×10³ /M.s.
